Screens deposited in PubChem by several laboratories.
An excerpt weighted towards active compounds, which were near 4.1% of everything screened.
hERG rescue: compounds protecting human hERG from proarrhythmic drug block | hit rate 0.51% among 310,000 | activation (rescue from dofetilide block), less the hit threshold, % at 10 µM | CHO-hERG, FluxOR thallium flux, dofetilide IC70 present | AID 1511;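 active = activation above the mean of controls blocked by dofetilide plus 5 SD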;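 note: thallium influx through hERG after potassium depolarization seen as dye fluorescence rise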
KCNK9 block: inhibitors of human KCNK9 two-pore domain potassium channel | hit rate 1.2% among 310,000 | B-score at 10 µM | Q9NPC2 | HEK293 KCNK9, FluxOR thallium flux fluorescence; hits give low values | AID 488922;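 active = ratio B-score over 3 SD below the library mean, with starting fluorescence within 5 SD of its mean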;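 note: negative B-score means less thallium flux so channel inhibition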
Target sequence (Q9NPC2 whole entry, looked up, the tested form may be a part): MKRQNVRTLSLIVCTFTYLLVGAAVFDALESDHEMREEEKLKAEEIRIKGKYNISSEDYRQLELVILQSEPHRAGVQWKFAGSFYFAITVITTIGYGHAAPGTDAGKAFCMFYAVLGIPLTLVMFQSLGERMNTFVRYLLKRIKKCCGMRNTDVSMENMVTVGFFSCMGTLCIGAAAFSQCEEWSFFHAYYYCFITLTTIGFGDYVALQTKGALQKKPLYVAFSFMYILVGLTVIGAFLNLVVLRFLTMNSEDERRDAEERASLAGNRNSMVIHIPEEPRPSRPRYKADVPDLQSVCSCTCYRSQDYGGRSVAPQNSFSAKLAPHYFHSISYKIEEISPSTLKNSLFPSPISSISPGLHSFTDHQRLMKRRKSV
KCC2 mod: modulates chloride dependent transport by human KCC2. KCC2 cells, thallium flux FluoZin-2 fluorescence. B-score of Tl+ flux slope (higher = more flux/activation; lower = inhibition) at 10 µM. hit rate 2.2% among 190,000. AID 1456;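 active = thallium flux slope and its plate-corrected score both differing from the plate sample mean at a set confidence after two filtering rounds, in either direction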;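 note: slope of fluorescence scaled to starting intensity during 10 to 20 s after thallium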
KCNQ1 pot: potentiates or activates the human KCNQ1 potassium channel | CHO-K1 KCNQ1, thallium flux FluxOR fluorescence; hits give high values | B-score at 10 µM | hit rate 0.35% among 310,000 | P51787;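 active = fluorescence ratio B-score, a plate-corrected score, at least three library SD, with initial intensity B-score within 5 SD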
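Assay system: CHO-K1 cells stably expressing KCNQ1; Medium: assay buffer with matched DMSO; Also added: K+/Tl+ depolarizing stimulus; Dosing: single dose; Timing: dye 90 min, compound 20 min, room temperature; Measured by: kinetic FluxOR thallium fluorescence, 10-s 1-Hz baseline, 110-s post-stimulus read; Read-out: peak-minus-minimum fluorescence over initial fluorescence, negative-control normalized, B-scored.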
KCNK3 inh: human KCNK3 channel inhibition, primary screen; O14649; CHO-KCNK3 thallium flux, FluxOR fluorescence; hits give low values; B-score at 10 µM; hit rate 0.84% among 340,000; AID 602410;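 active = B-score under library mean minus 4 SD, starting fluorescence ratio at most library mean plus 5 SD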;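 note: more negative B-score means stronger inhibition of thallium flux through KCNK3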
Target sequence (O14649 whole entry, looked up): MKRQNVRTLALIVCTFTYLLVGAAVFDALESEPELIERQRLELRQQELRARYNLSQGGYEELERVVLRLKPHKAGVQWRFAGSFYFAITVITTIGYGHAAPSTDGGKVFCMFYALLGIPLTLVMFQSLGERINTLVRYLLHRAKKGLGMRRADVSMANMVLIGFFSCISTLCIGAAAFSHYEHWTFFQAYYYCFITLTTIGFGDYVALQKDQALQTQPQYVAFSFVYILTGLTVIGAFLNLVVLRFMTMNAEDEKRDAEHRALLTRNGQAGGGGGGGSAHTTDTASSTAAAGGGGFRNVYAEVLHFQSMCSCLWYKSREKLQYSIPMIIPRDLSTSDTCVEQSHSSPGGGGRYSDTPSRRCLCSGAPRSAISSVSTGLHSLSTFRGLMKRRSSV
KCNQ1 inh: human KCNQ1 channel inhibition; B-score at 10 µM; CHO-K1 KCNQ1, FluxOR thallium flux fluorescence; hits give high values; hit rate 1.3% among 310,000;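 active = compounds whose thallium flux B-score, printed positive for inhibition, exceeds three library SD while starting fluorescence stays within three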;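 note: channel opened by potassium depolarization with thallium stimulus after 20 min compound exposure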
KCC2 sec1: KCC2 (human) modulation, secondary assay | shares compounds with KCC2 mod | HEK293-KCC2, thallium flux, FluoZin2 fluorescence; hits give high values | normalised thallium flux (F/F0 slope) at 10 µM | hit rate 15% among 3,700 | AID 1713;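 active = thallium flux slope above the same plate's solvent-only control mean plus 3 SD; inconclusive = the two replicate wells disagree; inactive = no significant difference from solvent-only control wells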
KCC2 bumet counter: thallium flux persisting under bumetanide in KCC2 cells, counter-screen secondary assay. shares compounds with KCC2 mod. HEK293-KCC2 + bumetanide/ouabain, thallium flux FluoZin2; hits give high values. normalized thallium flux at 10 µM. hit rate 49% among 3,700;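 active = thallium entry rate above the same plate's blocked-transporter control wells by more than 3 SD; inconclusive = the two repeat wells disagree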;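 note: raw slope of fluorescence over initial fluorescence between 10 and 20 s after thallium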
KCC2 secondary2: confirmation of human KCC2 transport modulators; shares compounds with KCC2 mod; hit rate 23% among 3,700; HEK293-KCC2, thallium flux FluoZin2 fluorescence; actives lie on both sides; F/F0 rise rate, 10–20 s post-thallium; normalized thallium flux at 10 µM;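 active = thallium flux slope more than 3 SD above or below the plate's solvent-only control mean, mostly below; inconclusive = the two repeat wells disagreed; inactive = no significant shift from solvent-only controls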;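 note: raw slope with 0.1% DMSO as baseline and bumetanide as block control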
HEK counter1: parental HEK flux effect, counter-screen; shares compounds with KCC2 mod; HEK293 parental cells, thallium flux FluoZin2, ouabain; baseline-ratio fluorescence slope, 10–20 s after thallium; thallium flux rate (normalised fluorescence) at 10 µM; hit rate 46% among 3,700;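 active = thallium flux rate significantly above the same plate's solvent-only control wells, beyond their mean plus 3 SD; inconclusive = the two replicate wells gave conflicting results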
KCC2 retest ouab: KCC2 (human) modulation, ouabain retest | shares compounds with KCC2 mod | HEK293-KCC2, thallium flux FluoZin2 fluorescence; bidirectional: low = inhibitor, high = activator | raw Tl+ flux slope (below DMSO = inhibition, above = activation) at 10 µM | hit rate 48% among 3,700 | AID 1717;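 active = thallium flux slope beyond 3 SD from same-plate DMSO control mean in most replicates, usually higher, sometimes lower; inconclusive = repeat tests gave conflicting results; inactive = no significant difference from controls in most replicates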;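 note: slope of initial-normalized fluorescence between seconds 10 and 20 after thallium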
HEK293 Tl flux2: parental HEK flux effect, counter-screen 2; AID 1718; thallium flux slope at 10 µM; shares compounds with KCC2 mod; HEK293 parental, thallium flux FluoZin-2 fluorescence slope; hit rate 33% among 3,700;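 active = thallium flux slope above the same plate's solvent-control mean plus 3 SD in both duplicate wells; inconclusive = duplicate wells that disagreed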;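 note: run without ouabain in cells lacking the KCC2 cotransporter; slope of fluorescence scaled to its starting value between 10 and 20 s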
* = called active by the depositor; i = inactive; ? = inconclusive; . = no result given.

SMILES	hERG rescue	KCNK9 block	KCC2 mod	KCNQ1 pot	KCNK3 inh	KCNQ1 inh	KCC2 sec1	KCC2 bumet counter	KCC2 secondary2	HEK counter1	KCC2 retest ouab	HEK293 Tl flux2
Cc1ccc(-c2csc(NC(=O)CCNC(=O)c3ccccc3Cl)n2)cc1	-3	i	-3.8*	i	i	i	0.0061	0.0047	?	0.0076	?	0.01
CCCCN(C)CCN1C(=O)C2C(C(=O)Nc3cccc(OC)c3)C3C=CC2(O3)C1C(=O)NC1CCCCC1C (stereo not drawn)	-5	i	.	i	i	i	.	.	.	.	.	.
CC(C)OCCCNC1=C(Cl)C(=O)c2ccccc2C1=O	-7	i	-1.3	i	i	i	.	.	.	.	.	.
Cc1nn(Cc2ccccc2)c(C)c1NC(=O)c1noc2c1CCc1ccccc1-2	-17	i	-4.7*	i	i	i	0.0098	?	0.035	0.0078	?	0.011
COCc1cc(C)nc(OCC(=O)N/N=C/c2ccc(-c3cc([N+](=O)[O-])ccc3Cl)o2)c1C#N	-8	i	6.8*	i	i	i	0.0072	0.015*	0.035	0.024*	0.027*	0.021*
COc1cc(C(=O)OCc2cccc(OC)c2OC)ccc1OCC(=O)N1CCOCC1	.	.	.	.	i	.	.	.	.	.	.	.
CCN(CC(=O)NCc1ccc(F)cc1)C(=O)C1CCN(S(=O)(=O)c2ccc(C(C)C)cc2)CC1	.	.	.	.	i	.	.	.	.	.	.	.
O=C(c1cnn2cccnc12)N1CCN(Cc2ccc3c(c2)OCO3)CC1	-1	i	0.27	i	i	i	.	.	.	.	.	.
Cc1ccc(-c2nn(-c3ccccc3)cc2/C=N/NC(=O)c2ccc(Br)o2)cc1	.	.	3.2*	.	i	.	0.0078	0.0066*	0.033	0.01*	0.021	0.014*
COc1ccc(-c2cc(C(=O)N3CCN(C(c4ccccc4)c4ccccc4)CC3)no2)cc1	-14	i	0.33	i	i	i	.	.	.	.	.	.
NC(=O)c1ccc(NC(=O)COC(=O)CCN=C2NS(=O)(=O)c3ccccc32)cc1	.	.	.	.	i	.	.	.	.	.	.	.
CC(C)(C)c1cc(C(=O)NNC(=O)c2ccc(C(F)(F)F)cc2)no1	-5	i	64*	9*	i	i	0.028*	0.083*	?	0.041*	0.045*	0.022*
COc1cccc(C(=O)CSc2nnc(CNS(=O)(=O)c3ccc(C)cc3)n2C)c1	-9	i	-4.2*	i	i	i	0.0099	0.0072	0.032	0.0084	0.024	0.011*
O=C(C1CCCN(S(=O)(=O)c2cccc3nonc23)C1)N1CCC(Cc2ccccc2)CC1 (stereo not drawn)	-6	i	.	i	i	i	0.0057	?	0.024*	0.0067	?	0.01
C=C(C)C1CC=C(C)/C(=N\NC(=S)Nc2ccc(C)cc2)C1 (stereo not drawn)	-6	i	4.6*	i	i	i	0.0095	0.022*	0.032	0.012*	0.04*	0.011*
Cc1ccc(C(c2nnnn2CCc2ccccc2)N2CCSCC2)cc1 (stereo not drawn)	-12	i	-3.5	i	i	i	.	.	.	.	.	.
CCN(C(=S)NC(=O)C1CCCC1)C1CCCCC1	-9	i	7.3*	i	i	i	0.012	0.03*	0.038	?	0.033*	?
S=c1nc(-c2ccccc2)[nH]c2ccc(Br)cc12	59*	i	107*	101*	i	i	0.025*	0.12*	0.099*	0.11*	0.11*	0.096*
COc1ccc(CCn2c(O)cc3nn(-c4nc5ccccc5s4)c(=O)c-3c2C)cc1	-9	i	3.7*	i	i	i	0.007	0.0077*	0.03	0.01*	0.021	?
O=C1c2ccccc2S(=O)(=O)N1Cc1ccccc1[N+](=O)[O-]	-5	i	.	i	i	i	.	.	.	.	.	.
CCCCSc1nnc(-c2ccc(OC)cc2)n1C	-2	i	-5*	i	i	i	0.0058	0.004	0.028	0.0069	0.017	0.0098
CCCN1CCC(NC(=O)Cc2ccccc2C)CC1	-3	i	.	i	i	i	.	.	.	.	.	.
OC(CN1CCCCC1)Cn1c2ccccc2c2ccccc21 (stereo not drawn)	-5	i	.	i	i	i	.	.	.	.	.	.
CC(C)(C)C(=O)/C=c1\[nH]c(=O)/c(=C\c2ccccc2F)s1	-18	i	18*	i	i	i	0.0078	0.024*	0.038*	0.015*	0.032*	0.018*
O=C(Nc1nc(-c2ccccc2)c(-c2ccccc2)s1)c1ccc(S(=O)(=O)N2CCCCC2)cc1	-8	i	0.29	i	i	i	.	.	.	.	.	.
SMILES	hERG rescue	KCNK9 block	KCC2 mod	KCNQ1 pot	KCNK3 inh	KCNQ1 inh	KCC2 sec1	KCC2 bumet counter	KCC2 secondary2	HEK counter1	KCC2 retest ouab	HEK293 Tl flux2
Cc1ccc(CN(C)C(=O)c2cc(COc3ccc(F)cc3Cl)on2)o1	1	i	.	i	i	i	0.007	0.0053	0.026*	0.0072	?	0.01
CCOc1cccc(C(=O)Nc2cccc(C(C)=O)c2)c1	-6	i	0.056	i	i	i	.	.	.	.	.	.
Cc1ccc(S(=O)(=O)NCc2ccc(C(=O)N3CCN(Cc4ccccc4)CC3)cc2)cc1	-4	i	-2.6*	i	-9.3*	i	0.0061	?	0.027*	0.0072	?	0.01
COc1ccc(C(=O)NC(=S)NNC(=O)COc2ccccc2)cc1	-10	i	35*	i	i	i	0.023*	0.072*	?	0.036*	0.051*	0.021*
COc1cc(C2c3cc4c(cc3CC3COC(=O)N32)OCO4)cc(OC)c1OC (stereo not drawn)	.	.	.	.	i	.	.	.	.	.	.	.
COc1ccc(-n2nc3c(c2NC(=O)c2ccc4c(c2)OCO4)CS(=O)(=O)C3)cc1	-7	i	.	i	i	i	.	.	.	.	.	.
